# hiPSC survival = enhancers of single-cell hiPSC survival, primary screen, ATPlite luminescence; 360,000 tested, 0.044% active; 100% = ROCK inhibitor wells, 0% = DMSO; survival enhancement, % at 20 µM; in the data active means survival enhancement above about 18%;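 further: cells exposed to compounds for 16 hours before the ATP read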
# Apaf-1 inh = inhibitors of human Apaf-1 apoptosome, primary screen, biochemical, DEVD-Rh110 fluorescence, uHTS. Apoptotic protease-activating factor 1 (Homo sapiens), O14727. reconstituted apoptosome caspase-3 activity. inhibition, % at 20 µM. 330,000 tested, 0.71% active. AID 489030, 2010; active means inhibition of at least 40% at 20 µM;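 further: plate controls were DMSO wells for no effect and DEVD-CHO caspase inhibitor wells for full effect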
#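 Material: reconstituted apoptosome with Apaf-1, cytochrome c, caspase-9, procaspase-3, dATP; medium: pH 7.5 Hepes buffer with CHAPS, BSA, DTT; also added: cytochrome c and DEVD-Rh110 substrate; timing: 30 min plus 50 min, RT; signal: Rh110 fluorescence intensity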
# Exocytosis inh = LAMP-1 surface exposure blockers, TALL-104 cells – cell-based, flow cytometry, MLPCN library, primary screen; TALL-104 LAMP-1 surface exposure; cells stimulated with thapsigargin and PMA; 360,000 tested, 0.66% active; AID 651702, 2012; inhibition, % at 10 µM;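 active means inhibition above about 55%, limit read from the data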
# MIN6 prolif = inducers of MIN6 beta-cell proliferation, primary screen, ATP luminescence, uHTS. AID 2380, 2010. MIN6 cells proliferation, ATPlite luminescence, 48 h; cells starved in 0.2% serum; 100% = growth in 10% serum. proliferation, % at 10 µM. 330,000 tested, 0.29% active;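 active means compounds whose signal lies at least 3.5 SD above the mean of all wells on their plate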;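 further: 0% = DMSO-treated cells in low-serum medium and 100% = 10% serum control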
# UBC13 polyUb = UBC13 polyubiquitin chain formation inhibitors, primary screen, biochemical, TR-FRET, uHTS. 330,000 tested, 0.47% active. inhibition, % at 20 µM. AID 485273, 2010. Ubiquitin-conjugating enzyme E2 N (Homo sapiens), P61088; in the data active means inhibition above about 45%, passing the limit was not always enough
# Target sequence (P61088 whole entry, looked up): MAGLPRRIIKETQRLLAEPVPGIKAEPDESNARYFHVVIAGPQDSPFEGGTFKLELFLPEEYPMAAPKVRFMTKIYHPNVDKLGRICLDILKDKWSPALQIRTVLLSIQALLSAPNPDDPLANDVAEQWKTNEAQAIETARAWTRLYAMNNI
# MPTP inh = mitochondrial permeability transition pore inhibitors, primary screen, biochemical, isolated mouse mitochondria, absorbance; Ca2+ swelling absorbance, 30 min; inhibition, % at 10 µM; 360,000 tested, 1.4% active; AID 602449, 2012;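 active means inhibition of 50% or more, scaled per plate between neutral and stimulator controls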;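 further: 0% = DMSO wells given calcium and 100% = 1 mM EGTA wells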
# Rh123 counter = fluorescence retest of MPTP screen hits in isolated mitochondria, single concentration; membrane potential, Rhodamine 123 fluorescence; inhibition, % at 10 µM; AID 624504, 2012; shares compounds with MPTP inh; 5,000 tested, 78% active; in the data active means inhibition above about 22%;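 further: 0% = DMSO vehicle and 100% = positive control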
# MPTP abs DR = mitochondrial permeability transition pore inhibitors, dose response, biochemical, absorbance, uHTS hits | isolated mitochondria swelling | IC50, µM | AID 651561, 2012 | shares compounds with MPTP inh | 780 tested, 58% active; in the data active means IC50 below about 20 µM
# MPTP counter DR = fluorescent counter-screen in isolated mitochondria, dose response, counter-screen for MPTP inhibitor project, biochemical, fluorescence, uHTS hits; 780 tested, 49% active; shares compounds with MPTP inh; IC50, µM; AID 651564, 2012; isolated mitochondria counterscreen, fluorescence read-out; in the data active means IC50 below about 80 µM
# * hit, by the source's call; i = inactive; nt = no result given. Only some compounds are listed: those with a hit (about 3% of all), similar ones and a draw of the others.
SMILES,hiPSC survival,Apaf-1 inh,Exocytosis inh,MIN6 prolif,UBC13 polyUb,MPTP inh,Rh123 counter,others
O=C(N/N=C/c1cccc(Oc2ccccc2)c1)c1cccc(Br)c1,4,-15,-9,-4,-3,67*,75*,
CCCN(C(=O)CSCc1c(C)noc1C)c1c(N)n(Cc2ccccc2)c(=O)[nH]c1=O,0,1,-3,2,-1,-1,nt,
C[C@@H]1CN([C@H](C)CO)C(=O)CCCn2cc(nn2)CO[C@H]1CN(C)C(=O)Cc1ccccc1,-1,nt,6,nt,nt,-2,nt,
CC(C)CCN1C(=O)c2ccc(C(=O)Nc3ccc(Br)cc3C(=O)O)cc2C1=O,0,18,9,-1,-19,93*,46*,
COCC(C)N=C1NN=C(c2cc(C)n(Cc3ccccc3Cl)c2C)CS1 (stereo not drawn),-1,-1,-1,-6,9,79*,83*,
CCCS(=O)(=O)NC(=O)C1(C)CCN(C(=O)c2ccc(OC(F)F)cc2)C1 (stereo not drawn),-1,nt,4,nt,nt,0,nt,
CC(CC(=O)O)CC(=O)Nc1cc([N+](=O)[O-])ccc1O (stereo not drawn),-1,-5,-2,1,-4,-1,nt,
CCCCOc1ccc(CONS(=O)(=O)c2ccc(NC(C)=O)cc2)cc1Cl,-2,-1,-4,-6,7,94*,73*,
Cc1ccc(CN2CCC(n3nccc3NC(=O)c3ccccc3C)CC2)o1,0,-6,0,-2,-8,3,nt,
Cc1ccc(OCCCCn2cnc3ccccc32)c(C)c1,-1,6,0,-6,16,93*,93*,
CCCCNS(=O)(=O)c1ccc(S(=O)(=O)NCc2ccncc2)cc1,0,-5,0,-2,5,80*,70*,
O=C(Cc1cccc(NC(=O)C2CCN(C(=O)C3CC3)CC2)c1)Nc1cccc(C(=O)N2CCCCC2)c1,-1,nt,2,nt,nt,0,nt,
CCN(C(=O)CCC(=O)N(CC)c1ccccc1)c1ccccc1,-2,8,-7,-1,-2,1,nt,
COC(=O)c1scc(C#N)c1N/N=C(\C#N)S(=O)(=O)c1ccc(Cl)cc1,0,-10,9,-6,-16,67*,84*,
Nc1nonc1C(=O)NCCNCc1cc(Br)ccc1OCc1ccc(F)cc1,-3,14,1,-6,-7,65*,72*,
CCCCCCSc1cccc(-c2nc3cc(C)ccn3c2NC2CCCCC2)c1,-4,21,-11,-8,36,3,nt,
COc1ccc(NC(=O)C2Cc3c(-c4ccc(Cl)cc4)ccnc3O2)cc1OC (stereo not drawn),4,nt,8,nt,nt,70*,80*,
O=c1[nH]nc(Cc2ccc(-c3cccc(Cl)c3)o2)c2ccccc12,0,13,-2,-3,-3,84*,83*,
COc1ccc(C(OCC(O)CNC(C)c2ccccc2)c2ccc(OC)cc2)cc1 (stereo not drawn),-1,33,-4,-4,11,97*,-7,MPTP abs DR=7.5*;MPTP counter DR=>80
O=C(Nc1ccc(Cl)c(Cl)c1)N1CCSC1c1ccco1 (stereo not drawn),-1,17,2,-6,-6,92*,91*,
Cc1cc(=O)[nH]c(SCC(=O)/C=C2\N(C)c3ccccc3C2(C)C)n1,-1,10,2,-6,-10,89*,53*,

# Screening results from PubChem.
